Measured values published in ChEMBL document CHEMBL1777805, “2-Arylmethylaminomethyl-5,6-dihydroxychromone derivatives with selective anti-HCV activity” (Bioorg Med Chem Lett, 2011).

Key:
[1] = test system: Hepatitis C virus; test: Antiviral activity against HCV in human HuH7 cells assessed as inhibition of RNA replication after 4 days by FRET-based assay; format: functional, organism-based, Hepacivirus hominis; conditions: Huh-7, 96 h
Summary of the method: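 Huh-7 cells carrying an HCV replicon were seeded at 5 × 10³/well in complete DMEM with 500 µg/mL G418 and held 24 h at 37 °C, 5% CO₂. The medium was then refreshed and compounds were added at 0.1–100 µM (seven levels) from DMSO stock. After 4 days at 37 °C, cells were lysed. NS3 protease FRET signal was read at 340 ex/490 em. IFN-α2b (10000 units/well) served as positive control.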

[2] = Cytotoxicity against human HuH7 cells assessed as reduction in cell proliferation; format: cell-based, Huh-7

SMILES: O=c1cc(CNCc2ccc(O)cc2)oc2ccc(O)c(O)c12
- EC50 [1]: > 100 µM
- CC50 [2]: 62.7 µM

SMILES: O=c1cc(CNCc2ccccc2Br)oc2ccc(O)c(O)c12
- EC50 [1]: > 100 µM
- CC50 [2]: > 100 µM

SMILES: O=c1cc(CNCc2ccc(F)cc2)oc2ccc(O)c(O)c12
- EC50 [1]: > 100 µM
- CC50 [2]: > 100 µM

SMILES: O=c1cc(CNCc2ccccc2[N+](=O)[O-])oc2ccc(O)c(O)c12
- EC50 [1]: > 100 µM
- CC50 [2]: 41.3 µM

SMILES: O=c1cc(CNCc2ccc([N+](=O)[O-])cc2)oc2ccc(O)c(O)c12
- EC50 [1]: > 100 µM
- CC50 [2]: 73.3 µM

SMILES: O=c1cc(CNCc2cccc(Cl)c2)oc2ccc(O)c(O)c12
- EC50 [1]: 14 µM
- CC50 [2]: > 100 µM

SMILES: O=c1cc(CNCc2cccc(O)c2)oc2ccc(O)c(O)c12
- EC50 [1]: > 100 µM
- CC50 [2]: > 100 µM

SMILES: O=c1cc(CNCc2cccc([N+](=O)[O-])c2)oc2ccc(O)c(O)c12
- EC50 [1]: > 100 µM
- CC50 [2]: > 100 µM

SMILES: Cc1ccccc1CNCc1cc(=O)c2c(O)c(O)ccc2o1
- EC50 [1]: 1.2 µM
- CC50 [2]: 52.2 µM

SMILES: Cc1ccc(CNCc2cc(=O)c3c(O)c(O)ccc3o2)cc1
- EC50 [1]: 5.7 µM
- CC50 [2]: > 100 µM

SMILES: O=c1cc(CNCc2cccc(F)c2)oc2ccc(O)c(O)c12
- EC50 [1]: > 100 µM
- CC50 [2]: > 100 µM

SMILES: O=c1cc(CNCc2ccc(Cl)cc2)oc2ccc(O)c(O)c12
- EC50 [1]: > 100 µM
- CC50 [2]: > 100 µM

SMILES: O=c1cc(CNCc2ccccc2O)oc2ccc(O)c(O)c12
- EC50 [1]: > 100 µM
- CC50 [2]: > 100 µM

SMILES: O=c1cc(CNCc2ccc(Br)cc2)oc2ccc(O)c(O)c12
- EC50 [1]: > 100 µM
- CC50 [2]: > 100 µM

SMILES: Cc1cccc(CNCc2cc(=O)c3c(O)c(O)ccc3o2)c1
- EC50 [1]: 2 µM
- CC50 [2]: > 100 µM

SMILES: O=c1cc(CNCc2ccccc2Cl)oc2ccc(O)c(O)c12
- EC50 [1]: > 100 µM
- CC50 [2]: > 100 µM

SMILES: O=c1cc(CNCc2cccc(Br)c2)oc2ccc(O)c(O)c12
- EC50 [1]: 3.6 µM
- CC50 [2]: > 100 µM

SMILES: O=c1cc(CNCc2ccccc2I)oc2ccc(O)c(O)c12
- EC50 [1]: 6.3 µM
- CC50 [2]: 87.3 µM

SMILES: O=c1cc(CNCc2ccccc2)oc2ccc(O)c(O)c12
- EC50 [1]: > 100 µM
- CC50 [2]: > 100 µM

SMILES: O=c1cc(CNCc2ccc(I)cc2)oc2ccc(O)c(O)c12
- EC50 [1]: 4.1 µM
- CC50 [2]: 41.7 µM

SMILES: O=c1cc(CNCc2cccc(I)c2)oc2ccc(O)c(O)c12
- EC50 [1]: 7.3 µM
- CC50 [2]: > 100 µM
